# Measured values from ChEMBL document CHEMBL1150818, “Antimalarial, antiviral, and antitoxoplasmosis norsesterterpene peroxide acids from the Red Sea sponge Diacarnus erythraeanus” (J Nat Prod, 2001).
# Assays:
# Plasmodium falciparum [1] = experiment: Antimalarial activity against Plasmodium falciparum D6; format: functional, organism-based
# [2] = Selectivity index, ratio of IC50 for african green monkey (Cercopithecus aethiops) Vero cells to IC50 for Plasmodium falciparum D6; format: toxicity, cell-based; conditions: read-out: Ratio IC50
# Plasmodium falciparum [3] = experiment: Antimalarial activity against Plasmodium falciparum W2; format: functional, organism-based
# [4] = Selectivity index, ratio of IC50 for african green monkey (Cercopithecus aethiops) Vero cells to IC50 for Plasmodium falciparum W2; format: toxicity, cell-based; conditions: read-out: Ratio IC50
# Vero = experiment: Cytotoxicity against african green monkey Vero cells; format: cell-based; conditions: Chlorocebus sabaeus
# Method in brief: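 Cytotoxicity taken from the same HSV-1 plaque cultures: concentration causing half-maximal loss of uninfected Vero cells from the monolayer surrounding plaques.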
# HFF [5] = experiment: Toxicity against HFF cells at 0.010 uM after 24 hrs by MTT assay relative to control; format: cell-based; conditions: human, 0.01 µM
# Method in brief: (§1)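 Host-cell toxicity for HFF and L929 cells determined by MTT cell proliferation assay; expressed as percent of control.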
# HFF [6] = experiment: Toxicity against HFF cells at 0.10 uM after 24 hrs by MTT assay relative to control; format: cell-based; conditions: human, 0.1 µM; method in brief: as §1
# HFF [7] = experiment: Toxicity against HFF cells at 1 uM after 24 hrs by MTT assay relative to control; format: cell-based; conditions: human; method in brief: as §1
# HFF [8] = experiment: Toxicity against HFF cells at 10 uM after 24 hrs by MTT assay relative to control; format: cell-based; conditions: human; method in brief: as §1
# HFF [9] = experiment: Toxicity against HFF cells at 0.010 uM after 48 hrs by MTT assay relative to control; format: cell-based; conditions: human, 0.01 µM; method in brief: as §1
# HFF [10] = experiment: Toxicity against HFF cells at 0.10 uM after 48 hrs by MTT assay relative to control; format: cell-based; conditions: human, 0.1 µM; method in brief: as §1
# HFF [11] = experiment: Toxicity against HFF cells at 1 uM after 48 hrs by MTT assay relative to control; format: cell-based; conditions: human; method in brief: as §1
# HFF [12] = experiment: Toxicity against HFF cells at 10 uM after 48 hrs by MTT assay relative to control; format: cell-based; conditions: human; method in brief: as §1
# Toxoplasma gondii [13] = experiment: Antiparasitic activity against Toxoplasma gondii infected in HFF cells at 0.01 uM after 24 hrs by [3H]uracil incorporation assay relative to control; format: functional
# Toxoplasma gondii [14] = experiment: Antiparasitic activity against Toxoplasma gondii infected in HFF cells at 0.1 uM after 24 hrs by [3H]uracil incorporation assay relative to control; format: functional
# Toxoplasma gondii [15] = experiment: Antiparasitic activity against Toxoplasma gondii infected in HFF cells at 1 uM after 24 hrs by [3H]uracil incorporation assay relative to control; format: functional
# Toxoplasma gondii [16] = experiment: Antiparasitic activity against Toxoplasma gondii infected in HFF cells at 10 uM after 24 hrs by [3H]uracil incorporation assay relative to control; format: functional
# Toxoplasma gondii [17] = experiment: Antiparasitic activity against Toxoplasma gondii infected in HFF cells at 0.01 uM after 48 hrs by [3H]uracil incorporation assay relative to control; format: functional
# Toxoplasma gondii [18] = experiment: Antiparasitic activity against Toxoplasma gondii infected in HFF cells at 0.1 uM after 48 hrs by [3H]uracil incorporation assay relative to control; format: functional
# Toxoplasma gondii [19] = experiment: Antiparasitic activity against Toxoplasma gondii infected in HFF cells at 1 uM after 48 hrs by [3H]uracil incorporation assay relative to control; format: functional
# Toxoplasma gondii [20] = experiment: Antiparasitic activity against Toxoplasma gondii infected in HFF cells at 10 uM after 48 hrs by [3H]uracil incorporation assay relative to control; format: functional
# L929 [21] = experiment: Toxicity against mouse L929 cells at 0.010 uM after 24 hrs by MTT assay relative to control; format: cell-based; conditions: l929, 24 h, 0.01 µM; method in brief: as §1
# L929 [22] = experiment: Toxicity against mouse L929 cells at 0.10 uM after 24 hrs by MTT assay relative to control; format: cell-based; conditions: l929, 24 h, 0.1 µM; method in brief: as §1
# L929 [23] = experiment: Toxicity against mouse L929 cells at 1 uM after 24 hrs by MTT assay relative to control; format: cell-based; conditions: l929, 24 h; method in brief: as §1
# L929 [24] = experiment: Toxicity against mouse L929 cells at 10 uM after 24 hrs by MTT assay relative to control; format: cell-based; conditions: l929, 24 h; method in brief: as §1
# L929 [25] = experiment: Toxicity against mouse L929 cells at 0.010 uM after 48 hrs by MTT assay relative to control; format: cell-based; conditions: l929, 48 h, 0.01 µM; method in brief: as §1
# L929 [26] = experiment: Toxicity against mouse L929 cells at 0.10 uM after 48 hrs by MTT assay relative to control; format: cell-based; conditions: l929, 48 h, 0.1 µM; method in brief: as §1
# L929 [27] = experiment: Toxicity against mouse L929 cells at 1 uM after 48 hrs by MTT assay relative to control; format: cell-based; conditions: l929, 48 h; method in brief: as §1
# L929 [28] = experiment: Toxicity against mouse L929 cells at 10 uM after 48 hrs by MTT assay relative to control; format: cell-based; conditions: l929, 48 h; method in brief: as §1
# Toxoplasma gondii [29] = experiment: Antiparasitic activity against Toxoplasma gondii infected in mouse L929 cells at 0.01 uM after 24 hrs by [3H]uracil incorporation assay relative to control; format: functional
# Toxoplasma gondii [30] = experiment: Antiparasitic activity against Toxoplasma gondii infected in mouse L929 cells at 0.1 uM after 24 hrs by [3H]uracil incorporation assay relative to control; format: functional
# Toxoplasma gondii [31] = experiment: Antiparasitic activity against Toxoplasma gondii infected in mouse L929 cells at 1 uM after 24 hrs by [3H]uracil incorporation assay relative to control; format: functional
# Toxoplasma gondii [32] = experiment: Antiparasitic activity against Toxoplasma gondii infected in mouse L929 cells at 10 uM after 24 hrs by [3H]uracil incorporation assay relative to control; format: functional
# Toxoplasma gondii [33] = experiment: Antiparasitic activity against Toxoplasma gondii infected in mouse L929 cells at 0.01 uM after 48 hrs by [3H]uracil incorporation assay relative to control; format: functional
# Toxoplasma gondii [34] = experiment: Antiparasitic activity against Toxoplasma gondii infected in mouse L929 cells at 0.1 uM after 48 hrs by [3H]uracil incorporation assay relative to control; format: functional
# Toxoplasma gondii [35] = experiment: Antiparasitic activity against Toxoplasma gondii infected in mouse L929 cells at 1 uM after 48 hrs by [3H]uracil incorporation assay relative to control; format: functional
# Toxoplasma gondii [36] = experiment: Antiparasitic activity against Toxoplasma gondii infected in mouse L929 cells at 10 uM after 48 hrs by [3H]uracil incorporation assay relative to control; format: functional
# Human alphaherpesvirus 1 = experiment: Antiviral activity against HSV1 infected african green monkey Vero cells assessed as inhibition of viral-induced cytopathic effect; format: functional; conditions: Human alphaherpesvirus 1, Vero; read-out: ED50 (the source's name)
# Method in brief: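 Simplified plaque reduction assay: serial dilutions of test compounds with herpes simplex type 1 virus in Vero African green monkey kidney cell cultures in 96-well trays.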
# Plasmodium falciparum [37] = experiment: Antimalarial activity against Plasmodium falciparum D6 at 80 ug/mL; format: functional, organism-based
# Plasmodium falciparum [38] = experiment: Antimalarial activity against Plasmodium falciparum W2 at 80 ug/mL; format: functional, organism-based
Structure (SMILES),IC50 (Plasmodium falciparum [1]),selectivity ratio [2],IC50 (Plasmodium falciparum [3]),selectivity ratio [4],IC50 (Vero),Activity (HFF [5]),Activity (HFF [6]),Activity (HFF [7]),Activity (HFF [8]),Activity (HFF [9]),Activity (HFF [10]),Activity (HFF [11]),Activity (HFF [12]),Activity (Toxoplasma gondii [13]),Activity (Toxoplasma gondii [14]),Activity (Toxoplasma gondii [15]),Activity (Toxoplasma gondii [16]),Activity (Toxoplasma gondii [17]),Activity (Toxoplasma gondii [18]),Activity (Toxoplasma gondii [19]),other results
C=C1CCC[C@@H]2[C@@H](CC[C@@]3(C)CC[C@H]([C@H](C)C(=O)O)OO3)[C@H](C)CC[C@@]12C [SIGMOSCEPTRELLIN B],1.2 µg/mL,> 2.7,3.4 µg/mL,> 1,2.5 µg/mL,0%,0%,86.81%,87.41%,0%,5.56%,64.37%,94.65%,0%,84.72%,96.49%,94.91%,37.57%,98.32%,100%,Activity (Toxoplasma gondii [20]): 100%; Activity (L929 [21]): 0%; Activity (L929 [22]): 0%; Activity (L929 [23]): 60.48%; Activity (L929 [24]): 92.96%; Activity (L929 [25]): 0%; Activity (L929 [26]): 0%; Activity (L929 [27]): 91.21%; Activity (L929 [28]): 91.05%; Activity (Toxoplasma gondii [29]): 0%; Activity (Toxoplasma gondii [30]): 18.61%; Activity (Toxoplasma gondii [31]): 91.88%; Activity (Toxoplasma gondii [32]): 96.62%; Activity (Toxoplasma gondii [33]): 24.15%; Activity (Toxoplasma gondii [34]): 35.17%; Activity (Toxoplasma gondii [35]): 98.82%; Activity (Toxoplasma gondii [36]): 100%
C=C1CCC[C@H]2[C@](C)(CC[C@]3(C)CC[C@H]([C@@H](C)C(=O)O)OO3)[C@@H](C)CC[C@]12C [SIGMOSCEPTRELLIN A],0.47 µg/mL,–,0.42 µg/mL,–,–,–,–,–,–,–,–,–,–,–,–,–,–,–,–,–,–
CC1=C(CC/C(C)=C/CC[C@@]2(C)CC[C@@H]([C@@H](C)C(=O)O)OO2)C(C)(C)CCC1 [MUQUBILIN],2.9 µg/mL,> 1.6,> 4.76 µg/mL,> 1,30 µg/mL,0%,7.15%,86.15%,85.85%,0%,0.94%,85.93%,84.73%,3.16%,84%,86.18%,91.72%,0%,62.88%,87.94%,EC50 (Human alphaherpesvirus 1): 7.5 µg/mL; Activity (Toxoplasma gondii [20]): 100%; Activity (L929 [21]): 0%; Activity (L929 [22]): 0%; Activity (L929 [23]): 66.3%; Activity (L929 [24]): 93%; Activity (L929 [25]): 0%; Activity (L929 [26]): 0%; Activity (L929 [27]): 83.36%; Activity (L929 [28]): 94.9%; Activity (Toxoplasma gondii [29]): 33.85%; Activity (Toxoplasma gondii [30]): 58.35%; Activity (Toxoplasma gondii [31]): 84.03%; Activity (Toxoplasma gondii [32]): 87.84%; Activity (Toxoplasma gondii [33]): 0%; Activity (Toxoplasma gondii [34]): 46.3%; Activity (Toxoplasma gondii [35]): 96.77%; Activity (Toxoplasma gondii [36]): 100%
CC(=O)CCCC(C)(C)C(=O)CC/C(C)=C/CC[C@@]1(C)CC[C@H]([C@H](C)C(=O)O)OO1 [AIKUPIKOXIDE A],–,–,–,–,60 µg/mL,–,–,–,–,–,–,–,–,–,–,–,–,–,–,–,EC50 (Human alphaherpesvirus 1): 30 µg/mL; IC50 (Plasmodium falciparum [37]): Not Active; IC50 (Plasmodium falciparum [38]): Not Active
